Experimental data from ChEMBL document CHEMBL1127450, “Synthesis and antiviral activity evaluation of some aminoadamantane derivatives” (1994).
Values after ≈ are worked out from the molar mass of the structure shown.

Experiments:
Type in all cases: functional
HEF [1] = assay: Tested for minimum inhibitory concentration required to reduce virus-induced cytopathicity by 50% on HEF cell line infected with HSV-2 virus; settings: Homo sapiens
Outline: (§1)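 Human embryonic skin-muscle fibroblasts (HEF) were infected with the stated virus. The value is the concentration that reduces virus-induced cytopathicity by 50%. Values are averages of at least two separate experiments.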

HEF [2] = assay: Tested for minimum inhibitory concentration required to reduce virus-induced cytopathicity by 50% on HEF cell line infected with vesicular stomatitis virus; settings: Homo sapiens; outline: as §1
HEF [3] = assay: Tested for minimum inhibitory concentration required to reduce virus-induced cytopathicity by 50% on HEF cell line infected with vaccinia virus; settings: Homo sapiens; outline: as §1
HEF [4] = assay: Tested for minimum inhibitory concentration required to reduce virus-induced cytopathicity by 50% on HEF cell line infected with thymidine kinase-deficient herpes simplex virus type 1 (TK-HSV-1); settings: Homo sapiens; outline: as §1
HEF [5] = assay: Tested for minimum inhibitory concentration required to reduce virus-induced cytopathicity by 50% on HEF cell line infected with HSV-1 virus; settings: Homo sapiens; outline: as §1
Vero [6] = assay: Tested for minimum inhibitory concentration required to cause a microscopically detectable alteration of normal cell morphology by 50% on vero cell line; settings: Chlorocebus sabaeus
Outline: (§2)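 HeLa (human epithelial), MDCK (Madin-Darby canine kidney) or Vero (African green monkey kidney) cells were scored by microscopy. The value is the minimum concentration that causes a detectable alteration of normal cell morphology. Values are averages of at least two separate experiments.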

Vero [7] = assay: Tested for minimum inhibitory concentration required to reduce virus-induced cytopathicity by 50% on vero cell line infected with semliki forest virus; settings: Chlorocebus sabaeus
Outline: (§3)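 HeLa (human epithelial), MDCK (Madin-Darby canine kidney) or Vero (African green monkey kidney) cells were infected with the stated virus. The value is the concentration that reduces virus-induced cytopathicity by 50%. Values are averages of at least two separate experiments.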

HEF [8] = assay: Tested for minimum inhibitory concentration required to cause a microscopically detectable alteration of normal cell morphology by 50% on HEF cell line; settings: Homo sapiens
Outline: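 Human embryonic skin-muscle fibroblasts (HEF) were used. The value is the minimum concentration that causes a microscopically detectable alteration of normal cell morphology. Values are averages of at least two separate experiments.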

Vero [9] = assay: Tested for minimum inhibitory concentration required to reduce virus-induced cytopathicity by 50% on vero cell line infected with Reo 1 virus; settings: Chlorocebus sabaeus; outline: as §3
CCRF-CEM [10] = assay: Tested for minimum inhibitory concentration required to reduce virus-induced cytopathicity by 50% was evaluated on CEM cell line infected with HIV-1 virus; settings: Homo sapiens
Vero [11] = assay: Tested for minimum inhibitory concentration required to reduce virus-induced cytopathicity by 50% on vero cell line infected with coxsackie B4 virus; settings: Chlorocebus sabaeus; outline: as §3
CCRF-CEM [12] = assay: Tested for minimum inhibitory concentration required to reduce virus-induced cytopathicity by 50% on CEM cell line infected with HIV-2 virus; settings: Homo sapiens
MDCK [13] = assay: Tested for minimum inhibitory concentration required to reduce virus-induced cytopathicity by 50% on MDCK cell line infected with influenza A virus; settings: Canis lupus familiaris; outline: as §3
HeLa [14] = assay: Tested for minimum inhibitory concentration required to reduce virus-induced cytopathicity by 50% on HeLa cell line infected with polio 1 virus; settings: Homo sapiens; outline: as §3
HeLa [15] = assay: tested for minimum inhibitory concentration required to cause a microscopically detectable alteration of normal cell morphology by 50% on HeLa cell line; settings: Homo sapiens; outline: as §2
MDCK [16] = assay: Tested for minimum inhibitory concentration required to reduce virus-induced cytopathicity by 50% on MDCK cell line infected with influenza B virus; settings: Canis lupus familiaris; outline: as §3
HEF [17] = assay: Tested for minimum inhibitory concentration required to reduce […] by 50% on HEF cell line; settings: Homo sapiens
Outline: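 Human embryonic lung fibroblasts (HEF) were used for cell proliferation. The value is the concentration that reduces cell proliferation by 50%. Values are averages of at least two separate experiments.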

CCRF-CEM [18] = assay: Tested for minimum inhibitory concentration required to reduce virus-induced cell viability by 50% on CEM cell line; settings: Homo sapiens
HeLa [19] = assay: Tested for minimum inhibitory concentration required to reduce virus-induced cytopathicity by 50% on HeLa cell line infected with RSV virus; settings: Homo sapiens; outline: as §3
Vero [20] = assay: Tested for minimum inhibitory concentration required to reduce virus-induced cytopathicity by 50% on vero cell line infected with parainfluenza 3 virus; settings: Chlorocebus sabaeus; outline: as §3
MDCK [21] = assay: Tested for minimum inhibitory concentration required to cause a microscopically detectable alteration of normal cell morphology by 50% on MDCK cell line; settings: Canis lupus familiaris; outline: as §2
Vero [22] = assay: Tested for minimum inhibitory concentration required to reduce virus-induced cytopathicity by 50% on vero cell line infected with sindbis virus; settings: Chlorocebus sabaeus; outline: as §3
HeLa [23] = assay: Tested for minimum inhibitory concentration required to cause a microscopically detectable alteration of normal cell morphology by 50% on HeLa cell line; settings: Homo sapiens; outline: as §2
Vero [24] = assay: Tested for minimum inhibitory concentration required to reduce virus-induced cytopathicity by 50% on vero cell line infected with semliki forest; settings: Chlorocebus sabaeus; outline: as §3
Vero [25] = assay: Tested for minimum inhibitory concentration required to cause a microscopically detectable alteration of normal cell morphology by 50% on Vero cell line; settings: Chlorocebus sabaeus; outline: as §2

CCN1CCCC12C1CC3CC(C1)CC2C3 (stereo unspecified) showed an MIC50 (HEF [1]) of over 400 µg/mL, an MIC50 (HEF [2]) of at least 400 µg/mL and an MIC50 (HEF [3]) of over 400 µg/mL. The MIC50 (HEF [4]) was at least 400 µg/mL, the MIC50 (HEF [5]) was over 400 µg/mL and the MIC50 (Vero [6]) was over 400 µg/mL. For the same compound, the MIC50 (Vero [7]) was over 400 µg/mL, the MIC50 (HEF [8]) was over 400 µg/mL and the MIC50 (Vero [9]) was over 400 µg/mL. It also gave an MIC50 (CCRF-CEM [10]) of over 200 µg/mL, an MIC50 (Vero [11]) of over 400 µg/mL and an MIC50 (CCRF-CEM [12]) of over 200 µg/mL. For the same compound, the MIC50 (MDCK [13]) was 2.4 µg/mL (≈ 10.9 µM), the MIC50 (HeLa [14]) was over 400 µg/mL and the MIC50 (HeLa [15]) was over 400 µg/mL. The MIC50 (MDCK [16]) was over 200 µg/mL, the MIC50 (HEF [17]) was over 200 µg/mL and the MIC50 (CCRF-CEM [18]) was over 200 µg/mL. It also gave an MIC50 (HeLa [19]) of over 200 µg/mL, an MIC50 (Vero [20]) of over 400 µg/mL and an MIC50 (MDCK [21]) of over 200 µg/mL. For the same compound, the MIC50 (Vero [22]) was over 400 µg/mL.

In the case of NCC1CC12C1CC3CC(C1)CC2C3 (stereo unspecified), the MIC50 (HEF [1]) is reported as over 20 µg/mL, the MIC50 (HEF [2]) is reported as over 20 µg/mL and the MIC50 (HEF [3]) is reported as over 20 µg/mL. For the same compound, the MIC50 (HeLa [23]) was 20 µg/mL (≈ 105 µM), the MIC50 (Vero [24]) was over 20 µg/mL and the MIC50 (HEF [4]) was over 20 µg/mL. It also gave an MIC50 (HEF [5]) of over 20 µg/mL, an MIC50 (Vero [6]) of 40 µg/mL (≈ 209 µM) and an MIC50 (HEF [8]) of 40 µg/mL (≈ 209 µM). The MIC50 (Vero [9]) was over 20 µg/mL, the MIC50 (CCRF-CEM [10]) was over 8 µg/mL and the MIC50 (Vero [11]) was over 20 µg/mL. The MIC50 (CCRF-CEM [12]) was over 8 µg/mL, the MIC50 (MDCK [13]) was 0.8 µg/mL (≈ 4.18 µM) and the MIC50 (HeLa [14]) was over 10 µg/mL. The MIC50 (MDCK [16]) was over 20 µg/mL, the MIC50 (HEF [17]) was 28 µg/mL (≈ 146 µM) and the MIC50 (CCRF-CEM [18]) was 14 µg/mL (≈ 73.2 µM). The MIC50 (HeLa [19]) was at least 15 µg/mL, the MIC50 (Vero [20]) was over 20 µg/mL and the MIC50 (MDCK [21]) was 20 µg/mL (≈ 105 µM). It also gave an MIC50 (Vero [22]) of over 20 µg/mL.

CN1CCCC12C1CC3CC(C1)CC2C3 (stereo unspecified) gave an MIC50 (HEF [1]) of over 400 µg/mL, an MIC50 (HEF [2]) of at least 400 µg/mL and an MIC50 (HEF [3]) of over 400 µg/mL. It also gave an MIC50 (HeLa [23]) of over 400 µg/mL, an MIC50 (HEF [4]) of at least 400 µg/mL and an MIC50 (HEF [5]) of at least 400 µg/mL. It also gave an MIC50 (Vero [6]) of over 400 µg/mL, an MIC50 (Vero [7]) of over 400 µg/mL and an MIC50 (HEF [8]) of over 400 µg/mL. The MIC50 (Vero [9]) was over 400 µg/mL, the MIC50 (CCRF-CEM [10]) was over 200 µg/mL and the MIC50 (Vero [11]) was over 400 µg/mL. For the same compound, the MIC50 (CCRF-CEM [12]) was over 200 µg/mL, the MIC50 (MDCK [13]) was 0.56 µg/mL (≈ 2.73 µM) and the MIC50 (HeLa [14]) was over 400 µg/mL. It also gave an MIC50 (MDCK [16]) of over 200 µg/mL, an MIC50 (HEF [17]) of over 50 µg/mL and an MIC50 (CCRF-CEM [18]) of over 200 µg/mL. It also gave an MIC50 (HeLa [19]) of over 200 µg/mL, an MIC50 (Vero [20]) of over 400 µg/mL and an MIC50 (MDCK [21]) of over 200 µg/mL. For the same compound, the MIC50 (Vero [22]) was over 400 µg/mL.

For CNC1CC12C1CC3CC(C1)CC2C3 (stereo unspecified), the MIC50 (HEF [1]) was over 70 µg/mL, the MIC50 (HEF [2]) was over 40 µg/mL and the MIC50 (HEF [3]) was over 70 µg/mL. The MIC50 (HeLa [23]) was 200 µg/mL (≈ 1050 µM), the MIC50 (HEF [4]) was over 40 µg/mL and the MIC50 (HEF [5]) was over 70 µg/mL. The MIC50 (Vero [25]) was 100 µg/mL (≈ 523 µM), the MIC50 (Vero [7]) was over 70 µg/mL and the MIC50 (HEF [8]) was 100 µg/mL (≈ 523 µM). For the same compound, the MIC50 (Vero [9]) was over 70 µg/mL, the MIC50 (CCRF-CEM [10]) was over 8 µg/mL and the MIC50 (Vero [11]) was over 70 µg/mL. For the same compound, the MIC50 (CCRF-CEM [12]) was over 8 µg/mL, the MIC50 (MDCK [13]) was 1.2 µg/mL (≈ 6.27 µM) and the MIC50 (HeLa [14]) was over 100 µg/mL. It also gave an MIC50 (MDCK [16]) of over 100 µg/mL, an MIC50 (HEF [17]) of 90 µg/mL (≈ 470 µM) and an MIC50 (CCRF-CEM [18]) of 75 µg/mL (≈ 392 µM). It also gave an MIC50 (HeLa [19]) of over 150 µg/mL, an MIC50 (Vero [20]) of over 70 µg/mL and an MIC50 (MDCK [21]) of 100 µg/mL (≈ 523 µM). The MIC50 (Vero [22]) was over 70 µg/mL.

Work on NC12CC3CC(CC(C3)C1)C2 [AMANTADINE] yielded an MIC50 (HeLa [23]) of 100 µg/mL (≈ 661 µM), an MIC50 (MDCK [13]) of 100 µg/mL (≈ 661 µM) and an MIC50 (MDCK [16]) of over 200 µg/mL. The MIC50 (HeLa [19]) was over 100 µg/mL and the MIC50 (MDCK [21]) was over 100 µg/mL.

NC(=O)c1ncn([C@@H]2O[C@H](CO)[C@@H](O)[C@H]2O)n1 [RIBAVIRIN] gave an MIC50 (HEF [1]) of over 400 µg/mL, an MIC50 (HEF [2]) of 20 µg/mL (≈ 81.9 µM) and an MIC50 (HEF [3]) of 70 µg/mL (≈ 287 µM). The MIC50 (HeLa [23]) was over 200 µg/mL, the MIC50 (HEF [4]) was at least 200 µg/mL and the MIC50 (HEF [5]) was 200 µg/mL (≈ 819 µM). The MIC50 (Vero [6]) was over 400 µg/mL, the MIC50 (Vero [7]) was 20 µg/mL (≈ 81.9 µM) and the MIC50 (HEF [8]) was over 400 µg/mL. It also gave an MIC50 (Vero [9]) of 20 µg/mL (≈ 81.9 µM), an MIC50 (Vero [11]) of 300 µg/mL (≈ 1230 µM) and an MIC50 (MDCK [13]) of 1.2 µg/mL (≈ 4.91 µM). It also gave an MIC50 (HeLa [14]) of 70 µg/mL (≈ 287 µM), an MIC50 (MDCK [16]) of 4 µg/mL (≈ 16.4 µM) and an MIC50 (HeLa [19]) of 2.8 µg/mL (≈ 11.5 µM). It also gave an MIC50 (Vero [20]) of 70 µg/mL (≈ 287 µM), an MIC50 (MDCK [21]) of over 200 µg/mL and an MIC50 (Vero [22]) of 70 µg/mL (≈ 287 µM).
